Sampled rows, rich in hits. Any-hit rate of the full collection: about 3.7%.
KCNQ1 act = potentiators or activators of human KCNQ1 potassium channel; P51787; CHO-K1 KCNQ1, thallium flux FluxOR fluorescence; hits give high values; B-score at 10 µM; 0.35% of 310,000 active; AID 2648;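 active means fluorescence ratio B-score, a plate-corrected score, at least three library SD, with initial intensity B-score within 5 SD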
Target sequence (P51787 whole entry, looked up): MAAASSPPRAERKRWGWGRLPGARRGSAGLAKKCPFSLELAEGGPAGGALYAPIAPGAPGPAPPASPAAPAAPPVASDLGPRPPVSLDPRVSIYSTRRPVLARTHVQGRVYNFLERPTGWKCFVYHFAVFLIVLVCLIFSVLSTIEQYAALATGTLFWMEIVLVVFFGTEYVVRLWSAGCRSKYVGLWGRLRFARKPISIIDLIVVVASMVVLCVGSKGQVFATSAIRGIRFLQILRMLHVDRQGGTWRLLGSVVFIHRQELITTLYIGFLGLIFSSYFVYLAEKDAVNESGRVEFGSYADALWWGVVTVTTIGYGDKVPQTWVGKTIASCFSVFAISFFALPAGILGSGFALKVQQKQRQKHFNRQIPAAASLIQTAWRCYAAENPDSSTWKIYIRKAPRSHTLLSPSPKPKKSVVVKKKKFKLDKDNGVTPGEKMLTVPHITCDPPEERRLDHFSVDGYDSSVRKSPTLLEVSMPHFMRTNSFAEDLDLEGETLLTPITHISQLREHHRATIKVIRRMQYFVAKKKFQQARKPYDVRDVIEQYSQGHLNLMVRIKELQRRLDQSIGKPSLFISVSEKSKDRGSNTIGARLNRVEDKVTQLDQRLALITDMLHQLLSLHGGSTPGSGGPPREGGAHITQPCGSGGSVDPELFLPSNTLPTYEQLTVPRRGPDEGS
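Assay system: CHO-K1 cells stably expressing KCNQ1. Medium: assay buffer for compound exposure, DMSO matched across wells. Timing: 37 °C overnight plating, 90-min dark dye load, 20-min compound pretreatment. Signal: kinetic FluxOR fluorescence, 10 s baseline plus 110 s post-stimulus.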
KCNK3 inh = human KCNK3 channel inhibition, primary screen; CHO-KCNK3 thallium flux, FluxOR fluorescence; hits give low values; B-score at 10 µM; 0.84% of 340,000 active;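 active means B-score under library mean minus 4 SD, starting fluorescence ratio at most library mean plus 5 SD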;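 further: more negative B-score means stronger inhibition of thallium flux through KCNK3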
Kir21 inh = Kir2.1 (mouse) channel inhibition; P35561; HEK293-Kir2.1, FluxOR thallium flux fluorescence; hits give low values; 0.85% of 310,000 active; AID 1672; B-score at 10 µM;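 active means fluorescence ratio B-score at or below minus 3 SD of library scores, with starting-brightness B-score within 2 SD, cut at about -4.2 in these data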;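 further: channel flux triggered by added potassium and thallium sulfate stimulus; B-score of peak minus minimum fluorescence over baseline after thallium stimulus; more negative B-score means stronger Kir2.1 block with less thallium influx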
KCNK9 block = human KCNK9 channel inhibition | HEK293 KCNK9, FluxOR thallium flux fluorescence; hits give low values | AID 488922 | B-score at 10 µM | 1.2% of 310,000 active | Q9NPC2;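 active means ratio B-score over 3 SD below the library mean, with starting fluorescence within 5 SD of its mean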;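 further: negative B-score means less thallium flux so channel inhibition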
KCNQ1 block = inhibitors of human KCNQ1 potassium channel | 1.3% of 310,000 active | P51787 | B-score at 10 µM | CHO-K1 KCNQ1, FluxOR thallium flux fluorescence; hits give high values;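 active means compounds whose thallium flux B-score, printed positive for inhibition, exceeds three library SD while starting fluorescence stays within three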;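 further: channel opened by potassium depolarization with thallium stimulus after 20 min compound exposure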
hERG protect = hERG (human) protection from proarrhythmic block; Q12809; CHO-hERG, FluxOR thallium flux, dofetilide IC70 present; activation (rescue from dofetilide block), less the hit threshold, % at 10 µM; 0.51% of 310,000 active; AID 1511;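 active means activation above the mean of controls blocked by dofetilide plus 5 SD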;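 further: thallium influx through hERG after potassium depolarization seen as dye fluorescence rise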
* hit, by the source's call.

Screening COc1ccc(CNCCc2ccccc2F)c(OC)c1C returned KCNQ1 act inactive, KCNK3 inh inactive, Kir21 inh -5.5*, KCNK9 block inactive, KCNQ1 block inactive and hERG protect -5.
CCCCn1c(=O)c(C(=O)NC(C)c2ccccc2)c(O)c2ccccc21 (stereo not drawn) was read as KCNQ1 act inactive, KCNK3 inh inactive, Kir21 inh -0.75, KCNK9 block inactive, KCNQ1 block 6* and hERG protect 0.
For CC(CCc1ccccc1)NC(C)C(O)c1ccc(O)cc1 (stereo not drawn) the results were KCNQ1 act inactive, KCNK3 inh inactive, Kir21 inh -1.6, KCNK9 block inactive, KCNQ1 block inactive and hERG protect -5.
Screening c1ccc2c(c1)[IH]c1ccccc1-2 returned KCNK3 inh inactive.
`CCOP(=S)(OCC)Oc1nc(Cl)c(Cl)cc1Cl` gave KCNK3 inh -9.1*.
`O=C1NC(=O)C(=Cc2ccc(-c3cc(Cl)ccc3[N+](=O)[O-])o2)C(=O)N1` gave KCNQ1 act inactive, KCNK3 inh inactive, Kir21 inh -0.33, KCNK9 block inactive, KCNQ1 block inactive and hERG protect 24*.
Screening COc1ccc(CN2CCCC(C(=O)c3ccc(Cl)cc3)C2)c(O)c1 (stereo not drawn) returned KCNQ1 act inactive, KCNK3 inh inactive, Kir21 inh -11*, KCNK9 block inactive, KCNQ1 block inactive and hERG protect -3.
`C[n+]1c(-c2ccccc2)c2cc(N)ccc2c2ccc(N)cc21` gave KCNQ1 act inactive, KCNK3 inh inactive, Kir21 inh 0.6, KCNK9 block inactive, KCNQ1 block inactive and hERG protect -10.
`O=[N+]([O-])c1ccc(N2CCCCCC2)c2nonc12` gave KCNQ1 act inactive, KCNK3 inh inactive, Kir21 inh -9, KCNK9 block inactive, KCNQ1 block inactive and hERG protect -21.
For CC(C)C[C@H]1C(=O)N2CCCC2[C@]2(O)O[C@](NC(=O)[C@@H]3C=C4c5cccc6[nH]cc(c56)CC4N(C)C3)(C(C)C)C(=O)N12 (stereo partly drawn) the results were KCNQ1 act inactive, KCNK3 inh inactive, Kir21 inh 0.87, KCNK9 block inactive, KCNQ1 block 8* and hERG protect -10.
For O=C(O)C(Cc1cnc[nH]1)NS(=O)(=O)c1ccc(Br)cc1 (stereo not drawn) the results were KCNQ1 act inactive, KCNK3 inh inactive, Kir21 inh -0.37, KCNK9 block inactive, KCNQ1 block inactive and hERG protect -2.
For COc1cc2c(cc1OC)C13CCN4CC5CCOC6CC(=O)N2C1C6C5CC43 (stereo not drawn) the results were KCNK3 inh inactive.
Screening COc1ccc2c(c1)/C(=C/c1cnc[nH]1)C(=O)N2 returned KCNQ1 act 8*, KCNK3 inh inactive, Kir21 inh 0.57, KCNK9 block inactive, KCNQ1 block inactive and hERG protect 1.
COc1ccc(CN2CCCC(C(=O)c3ccccc3SC)C2)cc1O (stereo not drawn) was read as KCNQ1 act inactive, KCNK3 inh inactive, Kir21 inh 0, KCNK9 block inactive, KCNQ1 block inactive and hERG protect -20.
Oc1ccccc1C1NCc2ccccc2-n2cccc21 (stereo not drawn) was read as KCNQ1 act inactive, KCNK3 inh inactive, Kir21 inh -4.5*, KCNK9 block inactive, KCNQ1 block inactive and hERG protect -3.
For O=c1cccc2n1CC1CC2CN(Cc2cccc(Cl)c2Cl)C1 (stereo not drawn) the results were KCNQ1 act inactive, KCNK3 inh inactive, Kir21 inh -7.8*, KCNK9 block inactive, KCNQ1 block inactive and hERG protect -11.
`CN(C)C(=O)Oc1ccc2nnc3ccnn3c2c1` gave KCNQ1 act inactive, KCNK3 inh inactive, Kir21 inh -1.3, KCNK9 block inactive, KCNQ1 block inactive and hERG protect -9.
CN1/C(=C\C=C2C(=O)NC(=S)NC2=O)C(C)(C)c2ccccc21 was read as KCNQ1 act inactive, KCNK3 inh inactive, Kir21 inh -2.1, KCNK9 block inactive, KCNQ1 block inactive and hERG protect -8.
`O=C1NC(=O)N(c2ccc3c(c2)OCO3)C(=O)/C1=C/c1ccc(N2CCCCC2)o1` gave KCNQ1 act inactive, KCNK3 inh inactive, Kir21 inh -4.3*, KCNK9 block -7.7*, KCNQ1 block 6* and hERG protect -19.
O=C(CF)NC(NC(=S)Nc1cccc([N+](=O)[O-])c1)C(Cl)(Cl)Cl (stereo not drawn) was read as KCNQ1 act inactive, KCNK3 inh inactive, Kir21 inh 0.47, KCNK9 block inactive, KCNQ1 block 6* and hERG protect -15.
Screening Cc1ccccc1CN1CCN(Cc2ccccc2)CC1 returned KCNQ1 act inactive, KCNK3 inh inactive, Kir21 inh -4.7*, KCNK9 block inactive, KCNQ1 block inactive and hERG protect -6.
For CCCCn1c(=O)c(C(=O)NCc2ccc(Cl)cc2)c(O)c2ccccc21 the results were KCNQ1 act inactive, KCNK3 inh inactive, Kir21 inh -0.12, KCNK9 block inactive, KCNQ1 block inactive and hERG protect -12.
For NC(Cc1ccc(O)cc1)C(=O)NN=Cc1ccc(N(CCCl)CCCl)cc1 (stereo not drawn) the results were KCNK3 inh inactive.
Screening CCOc1ccccc1CN1C2CCC1CC(c1ccc(C)cc1)C2 (stereo not drawn) returned KCNQ1 act inactive, KCNK3 inh inactive, Kir21 inh -0.46, KCNK9 block inactive, KCNQ1 block 12* and hERG protect -12.
`CCOC(=O)c1cccc(-[n+]2c(-c3ccccc3)cc(-c3ccccc3)cc2-c2ccccc2)c1` gave KCNQ1 act inactive, KCNK3 inh inactive, Kir21 inh -11*, KCNK9 block inactive, KCNQ1 block 13* and hERG protect -38.
For C=C(C)CN1CC[C@]23c4c5ccc(O)c4O[C@H]2c2[nH]c4ccccc4c2C[C@@]3(O)C1C5 the results were KCNQ1 act inactive, Kir21 inh -1.4, KCNK9 block inactive, KCNQ1 block inactive and hERG protect -9.
Cc1ccc(NP(=O)(Oc2ccccc2)Oc2ccccc2)cc1 was read as KCNK3 inh inactive.
`CCOc1ccccc1CNCCc1ccc2c(c1)OCO2` gave KCNQ1 act inactive, KCNK3 inh inactive, Kir21 inh -3.1, KCNK9 block inactive, KCNQ1 block inactive and hERG protect -8.
`O=C(CSC1c2ccccc2-c2ccccc21)N/N=C/c1ccc(C(=O)O)cc1` gave KCNQ1 act inactive, KCNK3 inh inactive, Kir21 inh -2, KCNK9 block inactive, KCNQ1 block inactive and hERG protect -6.

Screening data as filed in PubChem BioAssay.
